Assay results taken from ChEMBL document CHEMBL4715758, “Hit-to-Lead Optimization of a Novel Class of Potent, Broad-Spectrum Trypanosomacides” (J Med Chem, 2016).
Activity calls are given as the source filed them. The calls are words filed in the database; no cut-off is given here.

Tests used:
Trypanosoma cruzi [1] = experiment: Antitrypanosomal activity against Trypanosoma cruzi Tulahuen strain trypomastigotes infected in rat H9c2 cells incubated for 72 hrs by DRAQ5 DNA dye based imaging analysis; type: functional, organism-based; conditions: H9c2, 72 h
[2] = Selectivity index, ratio of IC50 for cytotoxicity against human HEK293 cells assessed as reduction in cell viability to IC50 for antitrypanosomal activity against Trypanosoma brucei brucei Lister 427 blood stream form; type: toxicity, cell-based; conditions: read-out: Ratio IC50
[3] = Selectivity index, ratio of IC50 for cytotoxicity against rat H9c2 cells assessed as reduction in cell viability to IC50 for antitrypanosomal against Trypanosoma cruzi Tulahuen trypomastigotes infected in rat H9c2 cells; type: toxicity, cell-based; conditions: read-out: Ratio IC50
[4] = test system: Trypanosoma brucei brucei; experiment: Antitrypanosomal activity against Trypanosoma brucei brucei Lister 427 strain blood stream forms incubated for 48 hrs by resazurin dye based fluorescence assay; type: functional, organism-based; conditions: Lister 427, 48 h
Trypanosoma cruzi [5] = experiment: Antitrypanosomal activity against Trypanosoma cruzi Tulahuen strain trypomastigotes infected in rat H9c2 cells at 10 uM incubated for 72 hrs by DRAQ5 DNA dye based imaging analysis relative to control; type: functional
[6] = test system: Trypanosoma brucei brucei; experiment: Antitrypanosomal activity against Trypanosoma brucei brucei Lister 427 strain blood stream form assessed as parasite growth inhibition at 10 uM incubated for 48 hrs by resazurin dye based fluorescence assay relative to control; type: functional; conditions: for inhibition at 10 µM: Lister 427, 48 h
How it was run: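 Alamar Blue (resazurin) growth-inhibition screen against T. b. brucei at 10 μM, the same assay used to find the original hit. Compounds reaching 50% or greater inhibition were then taken into concentration–response testing for IC50.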

[7] = Intrinsic clearance in human liver microsomes assessed per mg protein measured after 60 mins in presence of NADPH generating system by LC-MS analysis; type: ADME, Microsome; conditions: read-out: CLH
[8] = Metabolic stability in human liver microsomes assessed as degradation half-life measured after 60 mins in presence of NADPH generating system by LC-MS analysis; type: ADME, Microsome; conditions: read-out: T50

IC50 (Trypanosoma cruzi [1])	IC50 [4]	SMILES	selectivity ratio [2]	selectivity ratio [3]	also measured
0.32 µM	–	O=C(NCCc1csc(-c2ccccc2)n1)C1CCCCC1	–	–	–
10 µM	2.4 µM	O=C(NCCc1csc(-c2cccs2)n1)C1CCCC1	35	> 5	–
1 µM	0.26 µM	CCN(CC)C(=O)NCCc1csc(-c2ccccc2)n1	320	> 50	–
0.4 µM	–	O=C(NCCc1csc(-c2ccccc2)n1)c1cccs1	–	–	–
–	5.5 µM	O=C(NCCc1csc(-c2ccccc2)n1)C1CC2C=CC1O2 (racemic)	15	–	–
3.2 µM	0.97 µM	O=C(NCCc1csc(-c2ccccc2)n1)OCC1CC1	86	> 15	–
–	–	COc1ccc(-c2nc(CCNC(=O)N3CCCCC3)cs2)cc1	–	–	inhibition at 10 µM (Trypanosoma cruzi [5]): < 50%; inhibition at 10 µM [6]: > 50%
–	0.35 µM	O=C(NCCc1csc(-c2ccccc2)n1)c1ccoc1	240	–	–
2.5 µM	–	O=C(NCCc1csc(-c2ccccc2)n1)c1cccnc1	–	–	–
–	1.2 µM	O=C(NCCc1csc(-c2ccccc2)n1)c1cscn1	68	–	–
40 µM	–	Cc1ccc(C(=O)NCCc2csc(-c3ccccc3)n2)cc1	–	1.2	inhibition at 10 µM [6]: < 50%
–	–	O=C(Cc1ccccc1)NCCc1csc(-c2ccccc2)n1	–	–	inhibition at 10 µM [6]: < 50%
40 µM	5.3 µM	CC(C)C(=O)NCCc1csc(-c2ccccc2)n1	16	> 1.2	–
32 µM	–	O=C(NCCc1csc(-c2ccncc2)n1)c1ccccc1	–	–	–
–	3.7 µM	Cc1ccc(-c2nc(CCNC(=O)N3CCCCC3)cs2)cc1	22	–	–
–	–	O=C(NCCc1csc(-c2ccccc2)n1)c1cccc(S(F)(F)(F)(F)F)c1	–	–	inhibition at 10 µM (Trypanosoma cruzi [5]): < 50%; inhibition at 10 µM [6]: < 50%
–	11.6 µM	O=C(NCCc1csc(-c2ccccc2)n1)c1cccc(C(F)(F)F)c1	1.8	–	inhibition at 10 µM (Trypanosoma cruzi [5]): < 50%
16 µM	–	O=C(NCCc1csc(-c2ccccc2)n1)c1ccc2ccccc2c1	–	> 3.1	inhibition at 10 µM [6]: < 50%
2.5 µM	0.74 µM	O=C(NCCc1csc(-c2ccccc2)n1)c1ccon1	113	> 19	–
–	–	CCC(=O)NCCc1csc(-c2ccccc2)n1	–	–	inhibition at 10 µM (Trypanosoma cruzi [5]): < 50%; inhibition at 10 µM [6]: < 50%
–	0.19 µM	Cc1ccccc1-c1nc(CCNC(=O)N2CCCCC2)cs1	439	–	–
7.9 µM	2.3 µM	O=C(NCCc1csc(-c2ccccc2)n1)c1ccccc1O	18	> 3	–
1 µM	0.39 µM	CC(C)N(C)C(=O)NCCc1csc(-c2ccccc2)n1	212	> 50	–
–	0.28 µM	N#Cc1cccc(-c2nc(CCNC(=O)N3CCCCC3)cs2)c1	149	–	–
32 µM	–	O=S(=O)(NCCc1csc(-c2ccccc2)n1)N1CCCC1	–	–	inhibition [6]: inactive

IC50 (Trypanosoma cruzi [1])	IC50 [4]	SMILES	selectivity ratio [2]	selectivity ratio [3]	also measured
–	–	CC(C)(C)OC(=O)NCCc1csc(-c2ccccc2)n1	–	–	inhibition at 10 µM [6]: < 50%
0.12 µM	–	O=C(NCCc1csc(-c2ccccc2)n1)N1CCCCCC1	–	–	–
3.2 µM	–	O=C(NCCc1csc(-c2ccccc2)n1)N1CCOCC1	–	–	–
40 µM	–	O=C(Cc1ccc2c(c1)OCO2)NCCc1csc(-c2ccccc2)n1	–	> 1.2	inhibition at 10 µM [6]: < 50%
2 µM	3.6 µM	C[Si](C)(C)C#Cc1cccc(C(=O)NCCc2csc(-c3ccccc3)n2)c1	2.9	> 12	–
32 µM	9.1 µM	O=C(NCCc1csc(-c2ccncc2)n1)C1CCCC1	9	> 1.5	–
6.3 µM	1.7 µM	CC(C)(C)C(=O)NCCc1csc(-c2ccccc2)n1	50	> 7.9	–
6.3 µM	–	O=C(NCCc1csc(-c2ccccc2)n1)c1ccc[nH]1	–	–	–
0.4 µM	0.3 µM	O=C(NCCc1csc(-c2ccccc2)n1)OC1CCCC1	280	> 125	–
–	0.5 µM	COc1ccccc1-c1nc(CCNC(=O)N2CCCCC2)cs1	168	–	–
32 µM	4.1 µM	O=C(NCCc1csc(-c2ccccc2)n1)c1cnccn1	20	> 1.5	–
40 µM	–	O=C(NCCc1csc(-c2ccccc2)n1)c1ccncc1	–	–	–
–	4 µM	O=C(NCCc1csc(-c2ccccn2)n1)C1CCCC1	21	–	–
0.79 µM	–	N#Cc1cccc(C(=O)NCCc2csc(-c3ccccc3)n2)c1	–	–	–
–	–	N#Cc1ccccc1C(=O)NCCc1csc(-c2ccccc2)n1	–	–	inhibition at 10 µM [6]: < 50%
0.4 µM	0.22 µM	CC(C)OC(=O)NCCc1csc(-c2ccccc2)n1	385	> 125	–
32 µM	9.6 µM	CC(C)N(C(=O)NCCc1csc(-c2ccccc2)n1)C(C)C	10	> 1.5	–
40 µM	–	O=C(NCCc1csc(-c2cccnc2)n1)c1ccccc1	–	–	–
–	0.33 µM	N#Cc1ccc(-c2nc(CCNC(=O)N3CCCCC3)cs2)cc1	125	–	–
–	–	CC(=O)NCCc1csc(-c2ccccc2)n1	–	–	inhibition at 10 µM (Trypanosoma cruzi [5]): < 50%; inhibition at 10 µM [6]: < 50%
–	–	O=C(CC1CC2CCC1C2)NCCc1csc(-c2ccccc2)n1 (racemic)	–	–	inhibition at 10 µM [6]: < 50%
–	–	O=C(NCCc1csc(-c2ccccc2)n1)c1ccc(Cl)cc1	–	–	inhibition at 10 µM [6]: < 50%
20 µM	6.6 µM	O=C(NCCc1csc(-c2cccnc2)n1)C1CCCC1	13	> 2.5	–
2 µM	–	O=C(NCCc1csc(-c2ccccc2)n1)c1ccco1	–	–	–
1.6 µM	0.9 µM	CC(C)NC(=O)NCCc1csc(-c2ccccc2)n1	93	> 31	–

IC50 (Trypanosoma cruzi [1])	IC50 [4]	SMILES	selectivity ratio [2]	selectivity ratio [3]	also measured
–	–	O=C(NCCc1csc(-c2ccccc2)n1)c1cnco1	–	–	inhibition at 10 µM (Trypanosoma cruzi [5]): < 50%; inhibition at 10 µM [6]: < 50%
0.79 µM	0.56 µM	N#Cc1ccccc1-c1nc(CCNC(=O)N2CCCCC2)cs1	148	> 63	–
5 µM	2.5 µM	O=C(NCCc1csc(-c2ccccc2)n1)c1cc(Br)co1	12	> 10	–
–	–	COc1ccc(C(=O)NCCc2csc(-c3ccccc3)n2)cc1	–	–	inhibition at 10 µM [6]: < 50%
6.3 µM	–	O=C(NCCc1csc(-c2ccccn2)n1)c1ccccc1	–	–	–
3.2 µM	3.3 µM	Cc1ccccc1C(=O)NCCc1csc(-c2ccccc2)n1	2.5	> 15	–
–	–	O=C(NCCc1csc(-c2ccccc2)n1)c1cccc(O)c1	–	–	inhibition at 10 µM [6]: < 50%
–	–	O=C(NCCc1csc(-c2ccccc2)n1)c1cccc2ccccc12	–	–	inhibition at 10 µM [6]: < 50%
40 µM	8.5 µM	CS(=O)(=O)c1cccc(C(=O)NCCc2csc(-c3ccccc3)n2)c1	4.9	> 1.2	–
–	1.9 µM	Cc1ccc(C(=O)NCCc2csc(-c3ccccc3)n2)o1	22	–	–
–	–	O=C(NCCc1csc(-c2ccccc2)n1)C1CCCC1	–	–	microsomal CLint [7]: 296 µL/min/mg; half-life [8]: 6 min
–	0.67 µM	COc1cccc(-c2nc(CCNC(=O)N3CCCCC3)cs2)c1	62	–	–
6.3 µM	3.9 µM	Cc1cccc(C(=O)NCCc2csc(-c3ccccc3)n2)c1	21	> 7.9	–
0.4 µM	–	N#Cc1ccc(C(=O)NCCc2csc(-c3ccccc3)n2)cc1	–	> 126	inhibition at 10 µM [6]: < 50%
–	0.76 µM	C#Cc1cccc(C(=O)NCCc2csc(-c3ccccc3)n2)c1	27	–	–
20 µM	–	O=S(=O)(NCCc1csc(-c2ccccc2)n1)c1ccccc1	–	–	inhibition [6]: inactive
–	1.5 µM	O=C(NCCc1csc(-c2ccc(Cl)cc2)n1)N1CCCCC1	55	–	–
–	5 µM	O=C(NCCc1csc(-c2ccccc2)n1)C1CCOCC1	17	–	–
–	–	O=CNCCc1csc(-c2ccccc2)n1	–	–	inhibition at 10 µM (Trypanosoma cruzi [5]): < 50%; inhibition at 10 µM [6]: < 50%
3.2 µM	1.9 µM	COc1cccc(C(=O)NCCc2csc(-c3ccccc3)n2)c1	26	> 15	–
10 µM	10.6 µM	COc1ccccc1C(=O)NCCc1csc(-c2ccccc2)n1	2	> 5	–
–	0.16 µM	O=C(NCCc1csc(-c2cccc(Cl)c2)n1)N1CCCCC1	511	–	–
–	1.1 µM	O=C(NCCc1csc(-c2ccccc2)n1)n1cccc1	38	–	–
